From PubChem BioAssay
SR-BI DiI inh: mouse SR-BI HDL lipid transfer inhibition. Q61009. 0.96% of 320,000 active. ldlA[mSR-BI] CHO cells, DiI-HDL uptake fluorescence, 3 h. inhibition, % at 12.5 µM. AID 488896;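 active = mean replicate inhibition of at least 70% and a set share of replicates each scoring 70 or more; inconclusive = meets just one of the two criteria; inactive = fails both criteria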
Target sequence (Q61009 whole entry, looked up): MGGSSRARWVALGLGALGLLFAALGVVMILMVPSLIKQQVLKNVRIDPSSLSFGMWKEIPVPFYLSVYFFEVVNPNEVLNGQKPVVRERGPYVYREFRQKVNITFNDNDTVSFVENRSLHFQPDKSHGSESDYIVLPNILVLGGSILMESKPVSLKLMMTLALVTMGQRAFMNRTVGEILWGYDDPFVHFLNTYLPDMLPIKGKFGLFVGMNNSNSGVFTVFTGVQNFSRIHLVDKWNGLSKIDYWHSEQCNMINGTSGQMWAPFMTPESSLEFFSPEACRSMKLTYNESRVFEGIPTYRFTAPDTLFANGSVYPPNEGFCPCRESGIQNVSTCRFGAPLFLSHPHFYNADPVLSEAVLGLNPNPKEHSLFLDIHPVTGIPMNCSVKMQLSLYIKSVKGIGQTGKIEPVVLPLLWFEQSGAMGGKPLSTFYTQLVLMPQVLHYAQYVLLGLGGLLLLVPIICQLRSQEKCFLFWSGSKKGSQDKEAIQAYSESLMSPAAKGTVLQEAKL
PKA-R1A activ: activators of PKA-R1A complex | P00514+P68181 | PKA-R1A dissociation, Cy5-IP20 fluorescence polarization; scaled: DMSO 0%, 113 µM cGMP 100% | activation, % at 11.4 µM | 0.083% of 340,000 active | AID 504707;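 active = percent activation above the mean of all tested compounds plus 3 SD, cut at about 19% in these data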;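 note: higher means more PKAc released from R1A so a rise in polarization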
CDK5 p35 inh: inhibitors of human CDK5/p35 kinase | Q00535+Q15078 | Recombinant CDK5/p35, ADP-Glo luminescence, 60 min | inhibition, % at 10 µM | 0.01% of 330,000 active | AID 488839;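 active = highest replicate inhibition of at least 50% and at least 75% of replicates reaching 50%; inconclusive = only one of the two criteria met; inactive = both criteria failed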
dFosB act-1: enhances mouse delta FosB homodimer DNA binding. AID 493131. 0.99% of 340,000 active. activation, % at 25 µM. purified delta FosB, TAMRA-CDK5 oligo fluorescence polarization; percent of positive-control signal above neutral wells;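 active = mean activation above about 17%, with every replicate also reaching it, limit read from the data, passing the limit was not always enough; inconclusive = only one of the two conditions met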
SR-BI DiI-HDL act: activators of SR-BI mediated HDL lipid uptake | CHO ldlA[mSR-BI] cells, DiI-HDL uptake fluorescence, 3 h; 100 = double the neutral-control signal | activation, % at 12.5 µM | 0.096% of 320,000 active | AID 504775;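 active = mean replicate activation of at least 60% and every replicate at or above 60%; inconclusive = mean or all-replicate condition met, but not both; inactive = mean below 60% and not all replicates reaching 60%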
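Material: SR-BI-overexpressing, LDLR-lacking CHO cells | Dosing: Single compound concentration, delivered by pin transfer | Probe or stimulus: Labelled HDL, 10 µg/mL | Signal: Bottom-read cell fluorescence after medium removal, ex 550/em 595 nm | Schedule: 3 h, 37 °C | Evaluation: HDL uptake via cellular fluorescence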
PKA-R2B act: activators of human PKA-R2B complex | P22694+P31323 | PKA-R2B holoenzyme dissociation, Cy5-IP20 fluorescence polarization; R2B truncated from residue 108, S112A mutant; 0% DMSO only, 100% 113 µM cGMP | activation, % at 11.4 µM | 0.079% of 340,000 active | AID 504700;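 active = activation above a cutoff set at the mean over all compounds plus 3 SD, cut at about 18% in these data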;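 note: higher means more holoenzyme dissociation and a rise in polarization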
dFosB act-2: delta FosB (mouse) homodimer activation | shares compounds with dFosB act-1 | purified delta FosB, TAMRA-CDK5 oligo fluorescence polarization; normalised: neutral wells 0, positive control 100 | activation, % at 24.9 µM | 2,400 tested, under 10 active;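 active = highest replicate activation at or above 34% and every replicate reaching that threshold; inconclusive = meets only one of the two criteria; inactive = meets neither criterion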;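 note: higher polarization means more probe DNA bound by delta FosB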
Numbers stand for hits; - = inactive; ? = inconclusive; . = no result shown. Sampled rows, rich in hits. Any-hit rate of the full collection: about 2.1%.

SMILES	SR-BI DiI inh	PKA-R1A activ	CDK5 p35 inh	dFosB act-1	SR-BI DiI-HDL act	PKA-R2B act	dFosB act-2
CCOc1ccc(/C=C/C2=CC(C)(C)NC(=S)N2)cc1	-	-	-	-	-	-	.
O=C(CSc1nnc(NC(=O)c2ccco2)s1)Nc1ccc(F)cc1F	-	-	-	20	-	-	-
CCn1c(C)c(C2=CCN(S(=O)(=O)c3ccccc3)CC2)c2ccccc21	-	-	-	30.6	-	-	-
Cc1cc(NC(=O)Cn2c(=O)n(Cc3ccccc3)c(=O)c3ccccc32)no1	-	-	-	52	-	-	-
C#CCOCCOCCOCCNc1nc(N2CCN(C(=O)[C@H](CCCCN)n3cc(CN)nn3)CC2)nc(N2CCN(C(=O)[C@H](CCCCN)n3cc([C@@H](N)[C@H](C)CC)nn3)CC2)n1	-	-	-	43	-	-	-
Cc1c(C(=O)NNC(=O)Nc2ccc([N+](=O)[O-])cc2)oc2ccccc12	-	-	-	66.6	-	-	-
COc1cccc(NC(=O)CN(C)C(=O)/C=C/c2ccc3ccccc3n2)c1	-	-	-	-	-	-	.
Cc1cccc2c1-c1sc(C(=O)Nc3cccnc3)cc1CO2	-	-	-	31.9	-	-	-
CN(CC(=O)Nc1ccc(Cl)c(C(F)(F)F)c1)C(=O)c1cc(=O)c2ccccc2o1	-	-	-	33	-	-	-
O=C(Nc1nc(-c2ccccc2)nc2ccccc12)c1ccc(F)cc1	-	-	-	22.4	-	-	-
COc1ccc(OC)c(CN2CCN(C(=O)c3cc(S(=O)(=O)Nc4ccccc4OC)ccc3C)CC2)c1	-	-	-	-	-	-	.
COc1cc2nc(SCc3ccc(Cl)cc3Cl)n(Cc3cccs3)c(=N)c2cc1OC	-	-	-	-	-	-	.
CN1CCN(C(=O)c2cc(-c3cccc(Cl)c3)on2)CC1	-	-	-	-	-	-	.
CCOC(=O)c1c(N)sc(C(=O)OC)c1C	-	-	-	-	-	-	.
Cn1c(SCC(=O)c2ccc3c(c2)NC(=O)CO3)nc2ccccc21	-	-	-	39	-	-	-
COc1cc(OC)cc(-c2nnc(SCC(=O)Nc3cccc(C(=O)O)c3)s2)c1	-	-	-	-	-	-	.
CCOC(=O)/C=C1\CC(C(=O)OCC)Oc2c(OC)cccc21 (configuration not stated)	-	-	-	-	-	-	.
CCOC(=O)C1CCCN(C(=O)c2cc(-c3ccncc3)nc3ccccc23)C1 (configuration not stated)	-	-	-	-	-	-	.
COc1ccccc1NC(=O)N1CCN(c2ccc(F)cc2)CC1	-	-	-	-	-	-	.
NS(=O)(=O)c1ccc(NC(=O)CCCCC(=O)Nc2ccc(S(N)(=O)=O)cc2)cc1	-	-	-	53	-	-	-
CCOc1cc(/C=C(\C#N)c2nc3ccccc3[nH]2)ccc1OC(C)C(=O)O (configuration not stated)	-	-	-	-	-	-	.
COc1ccc(CCn2c(SCC(=O)Nc3cc(C)on3)nc3ccsc3c2=O)cc1OC	-	-	-	23	-	-	-
O=C(COC(=O)c1cc(Cl)ccc1O)NC(=O)NCc1ccccc1	-	-	-	24	-	-	-
O=C(O)COc1ccccc1C=NNC(=O)c1ccccc1NS(=O)(=O)c1cccs1	-	-	-	-	-	-	.
Cc1cc(C)nc(SCC(=O)NC(=O)c2ccccc2O)n1	-	-	-	-	-	-	.
SMILES	SR-BI DiI inh	PKA-R1A activ	CDK5 p35 inh	dFosB act-1	SR-BI DiI-HDL act	PKA-R2B act	dFosB act-2
COC(=O)c1cccc(C23CC4(C2)[C@H](CN(Cc2cccnc2)[C@@H]4c2ccccc2)C3c2ccccc2)c1 (some centres not stated)	-	-	-	-	-	-	.
COc1ccc(Cc2nnc(NC(=O)c3cccc(F)c3)s2)cc1OC	-	-	-	18.8	-	-	-
Cc1nc(NC(=O)/C=C/c2ccccc2)sc1C(=O)Nc1ccccc1Cl	-	-	-	39	-	-	-
Cc1ccc(C(=O)NC2CCCCCCC2)c(Cl)c1	-	-	-	-	-	-	.
O=C(c1sccc1-c1ccccc1)N1CCN(S(=O)(=O)c2ccccc2F)CC1	-	-	-	-	-	-	.
O=C(Nc1ccccc1Oc1ccccc1)c1ccccc1F	-	-	-	-	-	-	.
COc1ccccc1/C=C(\NC(=O)c1ccc(OC)c(OC)c1)C(=O)Nc1cc([N+](=O)[O-])ccc1C	-	-	-	28	-	-	-
Cc1ccc2nc(NC(=O)c3ccc4ncsc4c3)sc2c1	-	-	-	22	-	-	-
COc1ccccc1C(=O)Nc1cc(Cl)ccc1O	-	-	-	-	-	-	.
CCc1ccccc1N(C)S(=O)(=O)c1ccc(-c2cc(C)no2)s1	-	-	-	-	-	-	.
COc1ccc(O)c(C(=O)c2cnn(C(=O)c3cccc(S(=O)(=O)N(C)C)c3)c2)c1	-	-	-	36.7	-	-	-
CC(O)(c1ccccc1)c1ccc2ccccc2n1 (configuration not stated)	-	-	-	-	-	-	.
O=C(Nc1ccc(-c2cc3ccccc3oc2=O)c(Cl)c1)c1cccnc1	-	-	-	84	-	-	-
Cn1c(=O)oc2cc(S(=O)(=O)N3CCCC(C(=O)NCc4ccc5c(c4)OCO5)C3)ccc21 (configuration not stated)	-	-	-	46.3	-	-	-
CN(CC(=O)Nc1ccc(Cl)c(C(F)(F)F)c1)C(=O)/C=C/c1cccs1	-	-	-	29	-	-	-
CCN(CC(=O)Nc1ccccc1OC)C(=O)c1ccc(N(C)S(=O)(=O)c2ccc(C)cc2)cc1	-	-	-	-	-	-	.
CCCCn1c(N)c(N(CCOC)C(=O)C2CCN(S(=O)(=O)c3ccccc3)CC2)c(=O)[nH]c1=O	-	-	-	-	-	-	.
O=C1c2cc(Br)ccc2OC2C=CC=CC12 (configuration not stated)	-	-	-	-	-	-	.
FC(F)(F)Oc1ccc(Nc2nc(N3CCOCC3)nc(N3CCOCC3)n2)cc1	-	-	-	-	-	-	.
Cc1ccc(NS(=O)(=O)c2ccc(Cl)nc2)c(C)c1	-	-	-	-	-	-	.
